Assay results from ChEMBL document CHEMBL2331205, “Anti-hepatitis B virus and anti-cancer activities of novel isoflavone analogs” (Eur J Med Chem, 2013).

How the values were obtained:
A549 = experiment: Growth inhibition of human A549 cells after 48 hrs by MTT assay; type: functional, cell-based; conditions: A549, 48 h
How it was run: (§1)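 Cells seeded at 8000/well, treated 24 h later in duplicate with a range of concentrations (DMSO stock 10 g/L diluted in fresh medium), 48 h at 37 °C, 5% CO2. MTT (5 mg/ml in PBS) added for 4 h, formazan dissolved in DMSO, absorbance read at 570 nm. IC50 is the concentration giving 50% survival.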

HeLa = experiment: Growth inhibition of human HeLa cells after 48 hrs by MTT assay; type: functional, cell-based; how it was run: as §1
[1] = Growth inhibition of human QGY7701 cells after 48 hrs by MTT assay; type: functional; conditions: QGY7701, 48 h; how it was run: as §1
Huh-7 = experiment: Growth inhibition of human HuH7 cells after 48 hrs by MTT assay; type: functional, cell-based; conditions: Huh-7, 48 h; how it was run: as §1
[2] = Growth inhibition of human L02 cells after 48 hrs by MTT assay; type: functional, cell-based; conditions: L02, 48 h; how it was run: as §1
[3] = Selectivity index, ratio of CC50 for human HepG2(2.2.15) cells to IC50 for HBV infected in human HepG2(2.2.15) cells assessed as inhibition of viral replication; type: functional
How it was run: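 Selectivity index calculated as CC50 in HepG2 2.2.15 cells (MTT, 9-day exposure) divided by IC50 for HBV DNA reduction measured by fluorescence PCR after 9 days.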

[4] = Cytotoxicity against human HepG2(2.2.15) cells compound treated for 48 hrs followed by incubation for 9 days by MTT assay; type: cell-based
How it was run: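 HepG2 2.2.15 cells kept 48 h in plates before adding compounds (DMSO stocks serially diluted in medium), then incubated at 37 °C for 9 days. Media-only wells as blank. MTT (5 g/L) added 4 h before lysis in 10% SDS/50% DMF, pH 7.2; OD at 570 nm gives percent cell death; CC50 derived.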

Hepatitis B virus [5] = experiment: Antiviral activity against HBV infected in human HepG2(2.2.15) cells assessed as inhibition of viral replication after 9 days by fluorescence PCR method; type: functional, organism-based; conditions: HepG2 2.2.15, 216 h
How it was run: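 HepG2 2.2.15 cells given a range of compound concentrations for nine days; HBV DNA quantified by fluorescence PCR. IC50 taken as the concentration giving 50% inhibition of HBV DNA replication.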

Hepatitis B virus [6] = experiment: Antiviral activity against HBV infected in human HepG2(2.2.15) cells assessed as inhibition of HBeAg production after 9 days by ELISA; type: functional, organism-based; conditions: HepG2 2.2.15, 216 h
How it was run: (§2)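 HepG2 2.2.15 cells (HBV-producing) given a range of compound concentrations for nine days; culture supernatants collected and HBsAg or HBeAg levels measured by ELISA. IC50 taken as the concentration giving 50% inhibition of antigen level.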

Hepatitis B virus [7] = experiment: Antiviral activity against HBV infected in human HepG2(2.2.15) cells assessed as inhibition of HBsAg production after 9 days by ELISA; type: functional, organism-based; conditions: HepG2 2.2.15, 216 h; how it was run: as §2
[8] = Selectivity index, ratio of CC50 for human HepG2(2.2.15) cells to IC50 for HBV infected in human HepG2(2.2.15) cells assessed as inhibition of HBsAg production; type: functional
How it was run: (§3)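 Selectivity index calculated as CC50 in HepG2 2.2.15 cells (MTT, 9-day exposure) divided by IC50 for HBeAg or HBsAg reduction (ELISA of 9-day supernatants).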

[9] = Selectivity index, ratio of CC50 for human HepG2(2.2.15) cells to IC50 for HBV infected in human HepG2(2.2.15) cells assessed as inhibition of HBeAg production; type: functional; how it was run: as §3

| SMILES | IC50 (A549) [µM] | IC50 (HeLa) [µM] | IC50 [1] [µM] | IC50 (Huh-7) [µM] | IC50 [2] [µM] | Ratio CC50/IC50 [3] | CC50 at 48 h [4] [µM] | IC50 (Hepatitis B virus [5]) [µM] | IC50 (Hepatitis B virus [6]) [µM] | IC50 (Hepatitis B virus [7]) [µM] | Ratio CC50/IC50 [8] | Ratio CC50/IC50 [9] |
| --- | --- | --- | --- | --- | --- | --- | --- | --- | --- | --- | --- | --- |
| COc1ccc2c(=O)c(/C=C/C(=O)NCc3ccccc3)coc2c1 | 11.8 | 33.4 | > 100 | 13.6 | > 200 | 6.62 | 376 | 56.8 | > 100 | > 100 |  |  |
| COc1ccc2c(=O)c(/C=C/C(=O)NCc3cccc(F)c3)coc2c1 | 26.9 | 17.6 | 28.6 | 10.1 | > 200 | 6.3 | 475 | 75.4 | > 100 | 83.8 | 5.67 |  |
| COc1ccc2c(=O)c(/C=C/C(=O)Nc3ccc(C)cc3)coc2c1 | 17.5 | 24.1 | 39.3 | > 100 | > 200 | 34.69 | 979 | 28.2 | > 100 | > 100 |  |  |
| COc1ccc2c(=O)c(/C=C/C(=O)Nc3cccc(C)c3)coc2c1 | > 100 | > 100 | > 100 | 15.5 | > 200 | 15.85 | 554 | 34.9 | > 100 | > 100 |  |  |
| COc1ccc(NC(=O)/C=C/c2coc3cc(O)ccc3c2=O)cc1 | 12.8 | > 100 | > 100 | > 100 | > 200 | 139.21 | 976 | 7.01 | > 100 | > 100 |  |  |
| O=C(/C=C/c1coc2cc(O)ccc2c1=O)NCc1ccc(F)cc1F | 6.61 | > 100 | > 100 | > 100 | > 200 | 20.16 | 470 | 23.3 | 12.3 | 14.5 | 32.34 | 38.05 |
| COc1ccc2c(=O)c(/C=C/C(=O)Nc3ccccc3C)coc2c1 | 23.4 | 7.27 | 22.4 | 26.9 | > 200 |  | 59.7 | > 100 | 15.8 | 14.9 | 4 | 3.77 |
| COc1ccc(NC(=O)/C=C/c2coc3cc(OC)ccc3c2=O)cc1 | 23 | 13 | > 100 | > 100 | > 200 | 50.38 | 718 | 14.2 | > 100 | > 100 |  |  |
| O=C(/C=C/c1coc2cc(O)ccc2c1=O)NCc1ccc(F)cc1 | > 100 | > 100 | > 100 | > 100 | > 200 | 10.68 | 357 | 33.5 | > 100 | > 100 |  |  |
| COc1ccc2c(=O)c(/C=C/C(=O)Nc3ccccc3)coc2c1 | 51 | > 100 | 14 | 9.05 | > 200 |  | 523 | > 100 | 16.9 | 16 | 32.7 | 30.85 |
| COc1ccc2c(=O)c(/C=C/C(=O)NCCc3ccc(F)cc3)coc2c1 | 18.9 | > 100 | 24.8 | 29.2 | > 200 |  | 786 | > 100 | 14.7 | 14.7 | 53.64 | 53.45 |
| COc1ccc2c(=O)c(/C=C/C(=O)NCc3ccc(C)cc3)coc2c1 | > 100 | > 100 | 10.2 | 14.3 | > 200 | 4.81 | 257 | 53.5 | > 100 | 82.6 | 3.11 |  |
| COc1ccc2c(=O)c(/C=C/C(=O)NCc3ccc(F)cc3)coc2c1 | > 100 | > 100 | 7.96 | 20.9 | > 200 | 11.84 | 133 | 11.2 | > 100 | 58.8 | 2.26 |  |
| COc1ccc2c(=O)c(/C=C/C(=O)NCc3ccccc3F)coc2c1 | > 100 | > 100 | 34 | 8.45 | > 200 | 2.13 | 146 | 68.6 | > 100 | 52.1 | 2.8 |  |
| O=C(/C=C/c1coc2cc(O)ccc2c1=O)NCCc1ccc(F)cc1 | 6.84 | > 100 | > 100 | > 100 | > 200 |  | 102 | > 100 | 15.4 | 14.6 | 7.03 | 6.64 |
| COc1ccc2c(=O)c(/C=C/C(=O)NCCc3ccccc3F)coc2c1 | 10.3 | 12.2 | 81.7 | > 100 | > 200 |  | 457 | > 100 | > 100 | 47.9 | 9.55 |  |
